Reference: ChEMBL document CHEMBL5346895, “Small molecule inhibitors of intestinal epithelial anion exchanger SLC26A3 (DRA) with a luminal, extracellular site of action” (Eur J Med Chem, 2023)
Active and inactive are the calls of the source. The rule behind the calls is not given here.

Experiments:
[1] = target: T1, Solute carrier family 26 member 9 (Homo sapiens) (UniProt Q7LBE3); assay: Inhibition of SLC26A9 (unknown origin) at 10 uM by YFP-based assay relative to control
T1 sequence (whole entry): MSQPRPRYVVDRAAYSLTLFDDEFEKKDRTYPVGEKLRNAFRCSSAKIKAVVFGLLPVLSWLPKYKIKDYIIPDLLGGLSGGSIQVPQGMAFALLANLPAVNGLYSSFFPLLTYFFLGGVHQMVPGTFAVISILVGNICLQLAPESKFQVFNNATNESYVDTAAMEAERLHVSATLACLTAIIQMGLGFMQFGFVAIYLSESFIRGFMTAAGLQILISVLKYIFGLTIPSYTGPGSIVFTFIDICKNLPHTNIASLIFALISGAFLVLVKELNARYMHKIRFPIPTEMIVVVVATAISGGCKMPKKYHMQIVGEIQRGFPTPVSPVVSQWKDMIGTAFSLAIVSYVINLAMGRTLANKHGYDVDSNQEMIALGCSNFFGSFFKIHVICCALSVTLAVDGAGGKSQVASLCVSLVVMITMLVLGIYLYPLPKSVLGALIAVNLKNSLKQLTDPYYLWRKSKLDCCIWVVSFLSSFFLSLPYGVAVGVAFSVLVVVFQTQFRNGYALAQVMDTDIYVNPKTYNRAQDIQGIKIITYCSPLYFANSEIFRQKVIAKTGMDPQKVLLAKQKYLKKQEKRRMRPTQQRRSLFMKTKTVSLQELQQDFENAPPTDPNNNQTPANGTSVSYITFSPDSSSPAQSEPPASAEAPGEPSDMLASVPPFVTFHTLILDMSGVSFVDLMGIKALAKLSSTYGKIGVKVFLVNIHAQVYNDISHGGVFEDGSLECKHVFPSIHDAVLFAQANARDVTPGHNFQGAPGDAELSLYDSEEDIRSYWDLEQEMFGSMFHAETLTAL

[2] = target: Cystic fibrosis transmembrane conductance regulator (Homo sapiens) (UniProt P13569); assay: Inhibition of CFTR (unknown origin) at 10 uM by YFP-based assay relative to control
[3] = target: T2, Chloride anion exchanger (Mus musculus) (UniProt Q9WVC8); assay: Inhibition of mouse SLC26A3 expressed in FRT cells coexpressing YFP iodide-sensing protein at 5 times IC50 incubated for 10 mins followed by compound washout by fluorescence quenching analysis relative to control; format: cell-based
T2 sequence (whole entry): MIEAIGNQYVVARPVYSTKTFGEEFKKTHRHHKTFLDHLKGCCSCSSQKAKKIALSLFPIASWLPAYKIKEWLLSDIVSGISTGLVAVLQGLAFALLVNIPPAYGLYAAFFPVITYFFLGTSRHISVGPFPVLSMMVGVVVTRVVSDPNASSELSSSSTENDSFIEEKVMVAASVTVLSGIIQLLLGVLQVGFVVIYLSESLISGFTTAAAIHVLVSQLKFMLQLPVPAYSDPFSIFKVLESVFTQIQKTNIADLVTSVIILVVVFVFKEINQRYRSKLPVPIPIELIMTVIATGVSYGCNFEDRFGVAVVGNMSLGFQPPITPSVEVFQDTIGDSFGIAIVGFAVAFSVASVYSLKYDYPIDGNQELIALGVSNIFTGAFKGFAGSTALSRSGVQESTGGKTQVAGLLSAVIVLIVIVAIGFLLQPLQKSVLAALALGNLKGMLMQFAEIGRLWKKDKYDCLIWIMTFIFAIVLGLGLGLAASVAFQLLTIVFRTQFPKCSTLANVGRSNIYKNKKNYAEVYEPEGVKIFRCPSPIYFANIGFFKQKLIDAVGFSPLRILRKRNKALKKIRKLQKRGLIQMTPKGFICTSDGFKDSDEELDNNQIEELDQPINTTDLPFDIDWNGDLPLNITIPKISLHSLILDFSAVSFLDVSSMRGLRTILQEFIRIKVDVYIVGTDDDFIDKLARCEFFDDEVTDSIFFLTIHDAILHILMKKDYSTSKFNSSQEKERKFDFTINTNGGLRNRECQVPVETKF

Pendrin (Homo sapiens) = target: T3, Pendrin (Homo sapiens) (UniProt O43511); assay: Inhibition of SLC26A4 (unknown origin) at 10 uM by YFP-based assay relative to control
T3 sequence (whole entry): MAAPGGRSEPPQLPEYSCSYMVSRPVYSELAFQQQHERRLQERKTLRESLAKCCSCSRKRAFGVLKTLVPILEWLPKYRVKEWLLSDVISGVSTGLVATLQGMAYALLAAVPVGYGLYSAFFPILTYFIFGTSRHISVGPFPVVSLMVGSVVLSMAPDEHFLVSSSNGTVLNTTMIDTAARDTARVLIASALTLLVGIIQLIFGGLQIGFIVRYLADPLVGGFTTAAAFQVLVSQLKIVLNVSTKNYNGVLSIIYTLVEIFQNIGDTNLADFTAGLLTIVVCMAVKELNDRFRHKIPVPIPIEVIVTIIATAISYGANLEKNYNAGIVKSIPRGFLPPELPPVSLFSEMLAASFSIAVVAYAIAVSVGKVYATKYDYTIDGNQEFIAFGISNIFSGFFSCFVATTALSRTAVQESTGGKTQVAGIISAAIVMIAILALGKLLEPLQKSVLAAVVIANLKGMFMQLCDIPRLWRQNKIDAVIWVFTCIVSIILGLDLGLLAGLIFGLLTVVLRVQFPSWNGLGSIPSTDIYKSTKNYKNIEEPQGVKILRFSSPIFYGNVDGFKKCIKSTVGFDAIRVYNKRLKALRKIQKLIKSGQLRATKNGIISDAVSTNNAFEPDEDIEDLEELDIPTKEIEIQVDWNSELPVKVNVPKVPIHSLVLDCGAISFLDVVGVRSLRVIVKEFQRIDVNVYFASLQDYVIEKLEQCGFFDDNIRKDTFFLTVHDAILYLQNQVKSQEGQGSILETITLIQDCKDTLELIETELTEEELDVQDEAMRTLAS

[4] = target: T2, Chloride anion exchanger (Mus musculus); assay: Inhibition of mouse SLC26A3 expressed in FRT cells coexpressing YFP iodide-sensing protein at 5 times IC50 incubated for 10 mins by fluorescence quenching analysis relative to control; format: cell-based
[5] = target: T2, Chloride anion exchanger (Mus musculus); assay: Inhibition of mouse SLC26A3 expressed in FRT cells coexpressing YFP iodide-sensing protein at 2 times IC50 measured for 14 secs by fluorescence quenching analysis relative to control; format: cell-based; conditions: time 14.0 sec
Procedure, shortened: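 Onset kinetics in FRT cells co-expressing murine slc26a3 and YFP halide sensor. […] Fluorescence read for 1 s before and 12 s after syringe-pump addition of iodide solution (NaCl replaced by 140 mM NaI). Inhibition taken from the quenching rate.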

Mus musculus = assay: Effect on loperamide-induced constipation in CD-1 mouse assessed as increase in pellet number at 10 mg/kg, po via gavage administered 1 hr prior to loperamide administration measured for 3 hrs; format: functional, organism-based; conditions: time 4.0 hrs
Procedure, shortened: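 CD1 mice (bred in house, 8–12 weeks). Test compound given by oral gavage at 10 mg/kg in saline with 5% DMSO and 10% Kolliphor-HS, or vehicle alone, 1 h before loperamide (0.3 mg/kg ip in PBS with 5% ethanol). Mice then held in metabolic cages with free food and water. Stool collected over 3 h for total weight and pellet count. Water content from wet vs dry stool weight.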

Sequence of Cystic fibrosis transmembrane conductance regulator (Homo sapiens) (P13569 whole entry, looked up): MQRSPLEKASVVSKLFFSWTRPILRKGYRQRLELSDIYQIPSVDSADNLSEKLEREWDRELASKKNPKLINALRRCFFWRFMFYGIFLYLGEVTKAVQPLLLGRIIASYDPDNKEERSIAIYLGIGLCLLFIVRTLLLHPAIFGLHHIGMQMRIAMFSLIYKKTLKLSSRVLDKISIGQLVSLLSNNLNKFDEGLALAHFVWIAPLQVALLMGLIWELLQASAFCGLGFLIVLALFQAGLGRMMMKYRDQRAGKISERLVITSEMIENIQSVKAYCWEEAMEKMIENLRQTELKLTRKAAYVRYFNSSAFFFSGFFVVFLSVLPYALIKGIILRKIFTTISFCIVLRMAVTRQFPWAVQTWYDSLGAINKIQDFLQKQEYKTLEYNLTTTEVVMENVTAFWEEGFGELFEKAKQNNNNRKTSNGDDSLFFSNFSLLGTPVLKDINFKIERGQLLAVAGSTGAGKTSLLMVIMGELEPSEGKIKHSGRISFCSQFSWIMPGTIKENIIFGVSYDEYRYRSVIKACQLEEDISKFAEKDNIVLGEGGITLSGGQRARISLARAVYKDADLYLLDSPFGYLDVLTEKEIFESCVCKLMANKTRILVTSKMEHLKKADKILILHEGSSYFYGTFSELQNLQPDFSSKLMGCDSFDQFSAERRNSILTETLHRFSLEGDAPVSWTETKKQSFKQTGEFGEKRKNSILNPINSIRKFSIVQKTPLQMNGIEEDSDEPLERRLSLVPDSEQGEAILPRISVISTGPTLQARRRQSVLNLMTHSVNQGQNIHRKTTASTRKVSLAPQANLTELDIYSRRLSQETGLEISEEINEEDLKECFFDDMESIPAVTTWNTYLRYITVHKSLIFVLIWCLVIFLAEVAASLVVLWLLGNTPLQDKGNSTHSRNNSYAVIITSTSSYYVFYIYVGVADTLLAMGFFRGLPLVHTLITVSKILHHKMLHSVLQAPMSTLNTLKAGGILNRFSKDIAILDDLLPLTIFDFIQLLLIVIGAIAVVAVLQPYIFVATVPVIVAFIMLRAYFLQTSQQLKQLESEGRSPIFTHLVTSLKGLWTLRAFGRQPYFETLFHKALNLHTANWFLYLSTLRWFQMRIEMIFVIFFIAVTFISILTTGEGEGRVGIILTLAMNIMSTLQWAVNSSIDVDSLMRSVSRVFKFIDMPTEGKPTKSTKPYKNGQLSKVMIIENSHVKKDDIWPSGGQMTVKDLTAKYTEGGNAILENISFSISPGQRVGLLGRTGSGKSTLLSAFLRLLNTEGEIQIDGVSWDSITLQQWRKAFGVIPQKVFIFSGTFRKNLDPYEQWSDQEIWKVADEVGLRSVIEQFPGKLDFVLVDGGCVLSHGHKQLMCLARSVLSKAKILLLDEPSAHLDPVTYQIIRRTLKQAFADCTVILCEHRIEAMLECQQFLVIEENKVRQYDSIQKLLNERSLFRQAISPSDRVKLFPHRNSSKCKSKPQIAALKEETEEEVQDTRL

Compound	inhibition [1] [%]	inhibition [2] [%]	inhibition [3] [%]	inhibition (Pendrin (Homo sapiens)) [%]	inhibition [4] [%]	inhibition [5] [%]	Activity (Mus musculus)
Cc1ccccc1COc1ccc2oc(-c3ccccc3)c(C(=O)O)c2c1	-8	12	25	-13	87	38	–
O=C(Nc1cccc(-c2nc3ccccc3c(=O)o2)c1)c1ccc(Cl)cc1	-2	-2	–	-3	–	–	–
O=c1cc(COc2ccccc2Cl)nc2scc(-c3ccccc3)n12	22	4	32	–	92	66	Active
Cc1cc(C)cc(N(C)S(=O)(=O)c2nnc(NC(=O)COc3ccc(C)c(C)c3)s2)c1	-2	5	–	17	–	–	–
